System: MS2 coat protein
Assay: apparent Kd, MS2 coat protein; higher = weaker binding; RNA-MaP array; FMN 200 µM where present
Method in brief: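 Stalled E. coli RNA polymerase transcribed the designs on Illumina sequencing-chip clusters. SNAP-549-labelled MS2 coat protein was titrated from 0.7 or 1.5 nM, doubling to 3 µM, without and then with constant ligand, in 100 mM Tris-HCl pH 7.5, 80 mM KCl, 4 mM MgCl2, BSA, DTT, yeast tRNA and Tween-20. Per-cluster binding curves were fitted to green signal normalised to red-channel RNA signal and control-cluster median Fmax. The apparent Kd is the median of the filtered fits.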

[1] = designed as: OFF switch for flavin mononucleotide, no ligand
[2] = ligand present: flavin mononucleotide, designed as: OFF switch for flavin mononucleotide
[3] = designed as: ON switch for flavin mononucleotide, no ligand
[4] = ligand present: flavin mononucleotide, designed as: ON switch for flavin mononucleotide

Sequence | apparent Kd [1] [nM] | apparent Kd [2] [nM] | apparent Kd [3] [nM] | apparent Kd [4] [nM]
UUUAUGUCAGGAUAUGAUUAGAUCUACUUCGGUAGAUCUAAUCAGAAGGGACAUGAGGAUCACCCAUGUUUUUU | 43.8 | 223 | – | –
GGUCUGCGAGGAUAUACAUGAGGAUCACCCAUGUGCGAGAUACUAGUGAGGUCGAUUGGUAGAAGGCGCGGACA | 105 | 66.6 | – | –
AGUACUACAGGAUAUACAUGAAUGAUAAUCAUUACCCUUAUACAUGAGGAUCACCCAUGUAGAAGGGUAGUACA | 16.4 | 20 | – | –
UGCAUGCUAGGAUAUACGGGACAUUAGGGUUCGUUGUGUGGACAUGAGGAUCACCCAUGUAGAAGGAGCGUGCU | 85.6 | 243 | – | –
UGUCGGAGCAGAGGAUAUUACAUGAGGAUCACCCAUGUAUGAACCAAUAGCUGGAAACAGCAAUGUAAGAAGGCUGCUCAGACA | 11.9 | 137 | – | –
AUCAGAUCGUCAGGAUAUACGUCACUGCGUCAGCAGUGUGGUAAGAUCACAUGAGGAUCACCCAUGUAGAAGGGACGAGCUGAU | 13.9 | 296 | – | –
CGCAAUAUACAGAAGGAGUUAUUUAGAGGAUUACUAGGAUAUGUUCACAUGAGGAUCACCCAUGUCAUAUGGAGUUUUAUUGCG | 9.43 | 8.27 | – | –
GACUGAUUGUAGAAGGUACUUGAAUAUAUAUUUUAUCUCAUGUGACAUGAGGAUCACCCAUGUAGUAAGGAUAUACAUAUCACA | – | – | 52.9 | 42.2
CUGCGACGGUGCACAAGUGGACGGAGAAGGCAGACAUGAGGAUCACCCAUGUGAGCCUGCUAUUCUGAGGAUAUCCGUUCACAC | 36 | 213 | – | –
AGGGAGUUAGGAUAUGCUGCUCGUCACUUGCGUGAUGAGUAGCAGAAGGAACAUGAGGAUCACCCAUGUAAAGA | 34.9 | 28.8 | – | –
GGAAUGUCGGGAGGAUAUCCAAAUGUAUACAUAGGAGAAGGCCCGCACAUGAGGAUCACCCAUGUAAUAACGCGUGGCAUCAAC | 82.8 | 119 | – | –
GGGCUGUCAGGAUAUCCCGGGUUUGGGUAAACCCGGGCCCGGGAGAAGGGACAUGAGGAUCACCCAUGUGGCCC | 32.1 | 31.8 | – | –
CUGAUGUUAGGAUAUCAGGUCGCGCACGAAGGCGCGCGGCAUGAGAAGGAACAUGAGGAUCACCCAUGUGACGA | 48.4 | 145 | – | –
AAAGGACGAGGAUAUACAUGAGGAUCACCCAUGUAAAAAACAUAAUAAAAGAACUUAUGUAGAAGGCGUCCAAA | 58.6 | 336 | – | –
UUACCCUCAGUAAGGAUAUCUUUAUCUGCUGAUAUAGAGAAGGUACAUGAGGAUCACCCAUGUGCGAUUGGGCU | 116 | 282 | – | –
GAGUGGAUGAGACCGCGGGCGACAUGAGGAUCACCCAUGUUGCAGGAUAUCAGUGCGUCGGCGCCUGAGAAGGGCGACAAUCAU | 6.56 | 7.11 | – | –
AUCAGCUCGUCAGGAUAUACGUCACUGCUUCGGCAGUGUGGUAAGAUAACAUGAGGAUCACCCAUGUAGAAGGGACGAGCUGAU | 6.3 | 12.1 | – | –
UUGGACGUCGUAGGAUUUGUAGGAUAUUCCUACAUGAGGAUCACCCAUGUUGACAUGGAAGAAGGACAGAAGGACGAUGUCCAU | – | – | 87.3 | 5.51
UAGGUUUGUAGUUACAUCCCUACACAGGAUAUAGGUAGUUACAUGAGGAUCACCCAUGUUCGAACUUAGAAGGGUGGAUCGUUG | – | – | 48 | 10.3
UUUUACUAGUAAGGAUAUACUAGCGAUUAGCUUGUAGAAGGUACAGUCUUAUGUAUAACAUGUUAACAUGAGGAUCACCCAUGU | – | – | 62.1 | 34.5
GAGAAGUCAGGAUAUGCAUGGCGGGACUUGCGUCGUGGCGUGCAGAAGGGACAUGAGGAUCACCCAUGUGGAGC | 114 | 161 | – | –
UAAUAAUAGUCAGGAUAUAGUUAUUAUAAUAUACUAGAAGGGACACAUGAGGAUCACCCAUGUUUUAUAAUUUGUAAUUUAAAU | 21.6 | 17.7 | – | –
AUUAUUGACGAAGGAUAUGGAUACAUGAGGAUCACCCAUGUAUAAUUUGUGAUCAUAUAUAUGAUCCAGAAGGUCGUUGUUUAU | 41 | 63.8 | – | –
CAUAUCCAAGGAUAUACGAUGGCUCCUUCCAUCGUGUGACCACAUGAGGAUCACCCAUGUAGAAGGUGGAUAUU | 23.2 | 24 | – | –

Sequence | apparent Kd [1] [nM] | apparent Kd [2] [nM] | apparent Kd [3] [nM] | apparent Kd [4] [nM]
CGUUGAUGAGGAUAUCGAUGUUAGUACAUGAGGAUCACCCAUGUUAUCCAAGUGUCGUUUCGAGAAGGUAUUGGAC | 216 | 348 | – | –
UGUAUGUAGGAGAAGGAGGACUUCAUGAGGAUCACCCAUGUGUUAGGACUUAGGAUAUUUGACGACAUGAGGAUCACCCAUGUG | – | – | 58.3 | 49.6
CGUCUGUGAGGAUAUGGUGUCGUUUACAUGAGGAUCACCCAUGUUUCAUGGGACUAGAGACUAGAAGGUACUGACG | 314 | 413 | – | –
UGUCGGAGCAGAGGAUAUUACAUGAGGAUCACCCAUGUAUGAACCGAUAGCUGGAAACAGCAAUGUAAGAAGGCUGCUCCGACA | 19 | 258 | – | –
AGUGUCAUCGAGAAGGCCUCGACAUGAGGAUCACCCAUGUUGUAAUAUGGGAGGAUAUCGAUGAUACAGCUACGUUUCGUAGCA | – | – | 40.3 | 13.4
GGAGCACACAUUUACAUGAGGAUCACCCAUGUCAAAAGACAUGAGGAUAUGGAUCCGAAAAGGAUCCAGAAGGCAUGGUGCUCC | – | – | 106 | 8.38
GGAUAGGACAGAGGAUAUACGUGCUAGAGAUACUAGCAAACUUUCCUCACAUGAGGAUCACCCAUGUAGAAGGCUGUCCUAUCG | 21.1 | 483 | – | –
GAUAUGUUAGGAUAUCAAACCUUGUUGAAUCAACGAGCCAGUGAGAAGGAACAUGAGGAUCACCCAUGUGUCCG | 16.2 | 16.3 | – | –
GCUUUAGCACAUGAGGAUCACCCAUGUAGCGUGGGCUUACACAGAAGGGCAAACCGUUACGGGAUGUAGGAUAUGUGCAAAAUG | – | – | 196 | 68.6
CUAAGGGAUUGCUCGAAGACAUGAGGAUCACCCAUGUAGGCGAGAAGGGCGGCGACUUUAGCGCUGCAGGAUAUCGACUGCAGU | 9 | 10.1 | – | –
GGGCCAACAUGAGGAUCACCCAUGUAGGAUAUCGCUAUUGUAAUCAUGAAACAUGAUUACAAUAGCGAGAAGGACAUAUGCAAA | 7 | 7.7 | – | –
GGGUACAUCGGAGGAUAUCAGGUAAAUACAUGAGGAUCACCCAUGUCGAUGGAGACAUCGGAGAUUGAGAAGGCCGAUGUACCG | – | – | 7.6 | 5.13
AAAAGACAUGAGGAUCACCCAUGUGAAAACGUAGGAGGAUAUGUAUGGAAACCAUACUGUACAGAAGGCCUUUGUC | – | – | 28.1 | 29.7
AGGUAAGACUUAAUUGUGCUGGUGAGAAGGCUGCUGGUUGUGGUCUACAUGAGGAUCACCCAUGUUGAGGAUAUCAUCGGUAUC | 711 | 103 | – | –
GUGUCUAACUAGAAGGCCGAUAGCAAAGCUAUCGGAGGAUAUGGGUUCCGGAAACGGACAUGAGGAUCACCCAUGUGGCACAAA | – | – | 103 | 13.8
UGUUGGAGCGAGAAGGGACGAUGGGAAGCUGUAGGCUGGCACUGUAGACAUGAGGAUCACCCAUGUCAGGAUAUUGCCGAACUA | 5.83 | 7.71 | – | –
UACAGACAUGAGGAUCACCCAUGUGAGGAUAUCGAUAACGAUAAAAUAAUAUAAACAACGAGAAGGCACAGCAU | 34.3 | 40.3 | – | –
GUCAGCUCGUGAGGAUAUAGAACACUGCUUCGGCAGUGUAUUAAGAUCACAUGAGGAUCACCCAUGUAGAAGGCACGAGCUGAU | 5.12 | 9.33 | – | –
UGGUGAGUCAAGAAGGACAUGAGGAUCACCCAUGUAGGAUAUUGGCGUCACGGCUCCAAUACGUACAUGUGGGACGGUCAAAGG | – | – | 48.6 | 16.5
CUUUUGUGAGGAUAUCAGUAGUAGAACAAUAGUACUACUACUGAGAAGGCACAUGAGGAUCACCCAUGUACCUC | 19.4 | 69.7 | – | –
AACAGUAGAGGAUAUACAUGAGGAUCACCCAUGUGAGAAUUACGUGGCGUACCACGAAGUAGAAGGCUACUGGA | 61.3 | 302 | – | –
AUAUAGGCUAACAUGAGGAUCACCCAUGUGUUAUACUUAAUAUAGGAUAUGUUUAUACUUUUUGGGCAGAAGGAUGGCCUAUAU | – | – | 36.4 | 27.3
UUCUUACGAGGAUAUCGAUUGUGGUACAUGAGGAUCACCCAUGUAUGUGAUAUUGUAUUUCGAGAAGGCGUUCAGU | 26.4 | 24.1 | – | –
GUCAGAUCGUGAGGAUAUACAACACUGCUUCGGCAGUGUAUUAAGAUCACAUGAGGAUCACCCAUGUAGAAGGCACGAGCUGAU | 13.3 | 236 | – | –

— the EternaBench riboswitch data
